Test results from ChEMBL document CHEMBL5126619, “An Unexpected Deuterium-Induced Metabolic Switch in Doxophylline” (ACS Med Chem Lett, 2022).
Blank lines part the entries; values can stand above or below the molecule they belong to. Active and inactive are the calls of the source. The rule behind the calls is not given here.

Legend:
Mus musculus [1] = test: (§1) Antifibrotic activity against Pseudomonas aeruginosa-induced pulmonary fibrosis C57BL/6 mouse model assessed as reduction in inflammatory interstitial infiltrate at 80 mg/kg, os qd pretreated with compound for 1 hr followed by Pseudomonas aeruginosa instillation and measured after 7 days by H and E staining based histological analysis; format: functional, organism-based; conditions: time 7.0 day
Procedure, shortened: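 Pseudomonas bead lung model, day 7, with oral 80 mg/kg daily treatment. Biopsies fixed in 10% formaldehyde in PBS at room temperature and stained with H&E. Five random fields per sample at ×100 scored for severity by a blinded observer.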

Mus musculus [2] = test: Inhibition of Pseudomonas aeruginosa-induced apoptosis in C57BL/6 mouse at 80 mg/kg, os qd pretreated with compound for 1 hr followed by Pseudomonas aeruginosa instillation and measured after 7 days by TUNEL assay; format: functional, organism-based; conditions: time 7.0 day, tested as the 2H-labelled form
Procedure, shortened: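 Lung sections from the day-7 Pseudomonas model (oral 80 mg/kg daily) treated with 15 µg/ml proteinase K for 15 min at RT, then 3% H2O2 for 5 min. TdT with biotinylated dUTP applied, 37 °C 90 min. HRP-conjugated antibody 30 min, then DAB. TUNEL-positive cells quantified.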

Mus musculus [3] = test: Antifibrotic activity against BLM-induced lung injury C57BL/6 mouse model assessed as reduction in collagen thickness at 80 mg/kg, po qd pretreated with compound for 1 hr followed by BLM treatment and measured on day 21 by picrosirius red staining method; format: functional, organism-based; conditions: time 21.0 day
Procedure, shortened: (§2)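 BLM model: pharyngeal aspiration 0.02U/50µl; oral daily dosing in saline from 1 h pre-BLM; day 21 sacrifice. Lungs fixed 48 h in 10% buffered formalin at room temperature, paraffin-embedded, 4 µm sections. Stains: H&E for infiltrate, Masson's trichrome or Picrosirius Red for stromal fibres.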

Mus musculus [4] = test: as §1, with “accumulation of immune cells bronchoalveolar lavage” for “inflammatory interstitial infiltrate”, “trypan blue” for “H and E”, “hemocytometer” for “histological”; format: functional, organism-based; conditions: time 7.0 day
Procedure, shortened: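 Day 7 after trans-tracheal Pseudomonas bead instillation, with oral 80 mg/kg daily dosing. Trachea cannulated, lungs washed once with 0.5 mL Dulbecco's PBS. Fluid spun, then total pelleted cells counted with trypan blue on a hemocytometer.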

Mus musculus [5] = test: as §1, with “effect on collagen deposition” for “reduction in inflammatory interstitial infiltrate”, “Masson trichrome” for “H and E”, “based” for “based histological”; format: functional, organism-based; conditions: time 7.0 day, tested as the 2H-labelled form
Mus musculus [6] = test: Antifibrotic activity against Pseudomonas aeruginosa-induced pulmonary fibrosis C57BL/6 mouse model assessed as effect on poly(ADP-ribose) polymerase level at 80 mg/kg, os qd […] and measured after 7 days by immunohistochemistry analysis; format: functional, organism-based; conditions: time 7.0 day, tested as the 2H-labelled form
Procedure, shortened: (§3)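 Mucoid P. aeruginosa NH57388A in agar beads, ~1×10^6 CFU per mouse, given trans-tracheally under isoflurane. Compound 80 mg/kg orally daily from 1 h post-instillation for 7 days, n=10. Lung sections 8 µm from formaldehyde-fixed paraffin blocks. Anti-nitrotyrosine or anti-PAR 1:500 overnight, avidin-biotin peroxidase detection. Densitometry of positive pixels; mean ± S.E.M.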

Mus musculus [7] = test: Antifibrotic activity against BLM-induced lung injury C57BL/6 mouse model assessed as decrease in MPO level at 80 mg/kg, po qd pretreated with compound for 1 hr followed by BLM treatment and measured on day 21 by colorimetric assay; format: functional, organism-based; conditions: time 21.0 day
Procedure, shortened: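 BLM 0.02U/50µl given by pharyngeal aspiration under isoflurane. Compound in 0.9% NaCl, or saline vehicle, by gavage 1 h before BLM, then daily. Mice killed day 21. Lung MPO measured with a colorimetric kit per the manufacturer. Unit = enzyme degrading 1 μM peroxide/min at 37°C, expressed as U/mg wet tissue.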

Mus musculus [8] = test: (§4) Antifibrotic activity against BLM-induced lung injury C57BL/6 mouse model assessed as reduction in collagen thickness at 80 mg/kg, po qd pretreated with compound for 1 hr followed by BLM treatment and measured on day 21 by Masson trichrome staining based analysis; format: functional, organism-based; conditions: time 21.0 day; procedure, shortened: as §2
Mus musculus [9] = test: as §4, with “accumulation of immune cells bronchoalveolar lavage” for “collagen thickness”, “trypan blue” for “Masson trichrome”, “based hemocytometer” for “based”; format: functional, organism-based
Procedure, shortened: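 BLM model with aspiration, oral daily dosing in saline from 1 h pre-challenge, and day-21 endpoint. Lavage via tracheal cannula with 1 mL aliquots of ice-cold Ca/Mg-free phosphate medium, pH 7.4. Cells pelleted at 500×g, 5 min, 4 °C, then washed and resuspended. Counted by trypan blue exclusion on a hemocytometer.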

Mus musculus [10] = test: Antifibrotic activity against BLM-induced lung injury C57BL/6 mouse model assessed as reduction in lung wet/dry ratio by measuring liquid accumulation at 80 mg/kg, po qd pretreated with compound for 1 hr followed by BLM treatment and measured on day 21; format: functional, organism-based; conditions: time 21.0 day
Procedure, shortened: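 At day 21 after BLM aspiration (compound given orally daily from 1 h pre-BLM), lungs harvested free of extraneous tissue and weighed wet. Dried 72 h at 100°C and reweighed. Water content = wet minus dry weight.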

Mus musculus [11] = test: Antifibrotic activity against BLM-induced lung injury C57BL/6 mouse model assessed as decrease in inflammatory interstitial infiltrate at 80 mg/kg, po qd pretreated with compound for 1 hr followed by BLM treatment and measured on day 21 by H and E staining based histological analysis; format: functional, organism-based; conditions: time 21.0 day; procedure, shortened: as §2
Mus musculus [12] = test: Antifibrotic activity against Pseudomonas aeruginosa-induced pulmonary fibrosis C57BL/6 mouse model assessed as reduction in MPO level at 80 mg/kg, os qd […] and measured after 7 days by spectrophotometric analysis; format: functional, organism-based; conditions: time 7.0 day, tested as the 2H-labelled form
Procedure, shortened: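 Pseudomonas bead model, 80 mg/kg oral daily for 7 days from 1 h post-instillation. Lungs homogenized in 0.5% HTAB/10 mM potassium phosphate pH 7 and spun 20,000×g, 30 min, 4 °C. Supernatant reacted with 0.1 mM H2O2 and 1.6 mM tetramethylbenzidine, A650 read. Unit = 1 µmol H2O2 degraded/min at 37 °C; per g wet tissue.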

Mus musculus [13] = test: Antifibrotic activity against Pseudomonas aeruginosa-induced pulmonary fibrosis C57BL/6 mouse model assessed as effect on nitrotyrosine expression at 80 mg/kg, os qd […] and measured after 7 days by immunohistochemistry analysis; format: functional, organism-based; conditions: time 7.0 day, tested as the 2H-labelled form; procedure, shortened: as §3
Mus musculus [14] = test: as §1, with “decrease” for “reduction”, “lung inflammation” for “inflammatory interstitial infiltrate”, “immunohistochemistry” for “H and E staining based histological”; format: functional, organism-based; conditions: time 7.0 day
[15] = Drug metabolism in mouse plasma assessed as dm-doxophylline formation measured upto 4 hrs; format: ADME, cell-free
Procedure, shortened: (§5)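 Plasma from mice dosed 20 mg/Kg i.v. or 80 mg/Kg by oral gavage, sampled sublingually under isoflurane pre-dose to 24 h (n=3), K3EDTA. Caffeine internal standard, trichloroacetic acid precipitation. Kinetex C18 UHPLC-MS, positive full-scan/PRM. Metabolites quantified against calibration curves.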

[16] = Drug metabolism in mouse plasma assessed as Etophylline formation measured upto 4 hrs; format: ADME, cell-free; procedure, shortened: as §5
[17] = Drug metabolism in mouse plasma assessed as Theophylline formation measured upto 4 hrs; format: ADME, cell-free; procedure, shortened: as §5
[18] = Drug metabolism in mouse plasma assessed as 7-((1,3-dioxol-2-yl)methyl)-1,3-dimethyl-1H-purine-2,6(3H,7H)-dione formation measured upto 6 hrs; format: ADME, cell-free
[19] = Drug metabolism in mouse plasma assessed as 7-theophylline acetic acid formation by measuring fold increase measured at 30 mins; format: ADME, cell-free; conditions: 0.5 h; procedure, shortened: as §5

Compound: Cn1c(=O)c2c(ncn2CC2OCCO2)n(C)c1=O
Activity (Mus musculus [1]): Active
Activity (Mus musculus [1]; tested as the 2H-labelled form): Active
inhibition (Mus musculus [2]): Active
Activity (Mus musculus [3]): Active
Activity (Mus musculus [3]; tested as the 2H-labelled form): Active
Activity (Mus musculus [4]): Active
Activity (Mus musculus [4]; tested as the 2H-labelled form): Active
Activity (Mus musculus [5]): Active
Activity (Mus musculus [6]): Active
Activity (Mus musculus [7]): Active
Activity (Mus musculus [7]; tested as the 2H-labelled form): Active
Activity (Mus musculus [8]): Active
Activity (Mus musculus [8]; tested as the 2H-labelled form): Active
Activity (Mus musculus [9]): Active
Activity (Mus musculus [9]; tested as the 2H-labelled form): Active
Activity (Mus musculus [10]): Active
Activity (Mus musculus [10]; tested as the 2H-labelled form): Active
Activity (Mus musculus [11]): Active
Activity (Mus musculus [11]; tested as the 2H-labelled form): Active
Activity (Mus musculus [12]): Active
Activity (Mus musculus [13]): Active
Activity (Mus musculus [14]): Active
Activity (Mus musculus [14]; tested as the 2H-labelled form): Active

Drug metabolism [15]: Metabolite_Detected
Drug metabolism [16]: Metabolite_Notdetected
Drug metabolism [17]: Metabolite_Detected
Drug metabolism [18]: Metabolite_Notdetected
fold change (FC) [19]: 3
Compound: [2H]C1([2H])OC(Cn2cnc3c2c(=O)n(C)c(=O)n3C)OC1([2H])[2H]
